Test results from publication PMC11077555 (Chemical Science, 2024).
Several values for one entry are separate records, joined by “and”; a condition that tells them apart may be missing. Equal values may be shown once.

Legend:
human recombinant PSMA = human recombinant PSMA (Homo sapiens, UniProt Q04609); test: Fluorescence polarization; format: binding
human recombinant GCPIII = human recombinant GCPIII (Homo sapiens, UniProt Q9Y3Q0); test: Fluorescence polarization; format: binding; conditions: for Kd: KD,GCPIII; for Kd / affinity against GCPIII (in words): off-DNA FP; for fold selectivity (fold higher dissociation constant towards GCPIII): compared to the original HIT3
Chain of human recombinant GCPIII (Q9Y3Q0 whole entry): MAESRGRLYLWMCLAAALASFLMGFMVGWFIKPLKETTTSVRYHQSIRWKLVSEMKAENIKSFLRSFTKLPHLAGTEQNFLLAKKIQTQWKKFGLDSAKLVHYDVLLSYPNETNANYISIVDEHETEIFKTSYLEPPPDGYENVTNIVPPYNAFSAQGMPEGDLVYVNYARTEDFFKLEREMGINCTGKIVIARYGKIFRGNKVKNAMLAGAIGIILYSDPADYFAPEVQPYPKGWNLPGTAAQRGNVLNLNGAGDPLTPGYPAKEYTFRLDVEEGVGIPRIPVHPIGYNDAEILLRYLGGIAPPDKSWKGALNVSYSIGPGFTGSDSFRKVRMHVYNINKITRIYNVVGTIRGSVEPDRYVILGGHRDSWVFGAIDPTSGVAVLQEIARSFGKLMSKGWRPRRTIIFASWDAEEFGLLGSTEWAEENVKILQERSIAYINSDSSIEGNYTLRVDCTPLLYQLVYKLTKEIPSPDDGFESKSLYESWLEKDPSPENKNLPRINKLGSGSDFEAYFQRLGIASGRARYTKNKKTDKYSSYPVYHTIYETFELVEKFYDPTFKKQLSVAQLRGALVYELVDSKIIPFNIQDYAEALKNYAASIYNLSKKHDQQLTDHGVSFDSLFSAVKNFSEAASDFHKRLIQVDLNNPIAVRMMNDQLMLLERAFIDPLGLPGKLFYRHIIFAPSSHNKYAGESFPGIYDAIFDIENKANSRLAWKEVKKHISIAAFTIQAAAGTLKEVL

HT1080.hPSMA cells = test: Flow cytometry on HT1080.hPSMA cells; format: cell-based, human; conditions: HT1080.hPSMA vs HT1080.wt; fluorescein-labelled compounds 50-250 nM
How it was run: (§1)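 Fluorescein-conjugated test compounds were incubated with PSMA-positive cells (HT1080.hPSMA, LNCaP), with PSMA-negative HT1080.wt cells as reference. Cell-bound fluorescence was measured by flow cytometry to assess recognition of PSMA in a native cellular environment.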

LNCaP cells = test: Flow cytometry on LNCaP cells; format: cell-based; conditions: HT1080.wt as reference
How it was run: as §1

PSMA = conditions: read-out: IC50,PSMA; cited from earlier work
HT1080.hPSMA tumors = test: Quantitative in vivo biodistribution in tumor-bearing mice; set-up: species or system BALB/c nude mice; conditions: 2 h after i.v., n = 3
[1] = in combination with best standard of care; cited from earlier work

Chain of human recombinant PSMA (Q04609 whole entry): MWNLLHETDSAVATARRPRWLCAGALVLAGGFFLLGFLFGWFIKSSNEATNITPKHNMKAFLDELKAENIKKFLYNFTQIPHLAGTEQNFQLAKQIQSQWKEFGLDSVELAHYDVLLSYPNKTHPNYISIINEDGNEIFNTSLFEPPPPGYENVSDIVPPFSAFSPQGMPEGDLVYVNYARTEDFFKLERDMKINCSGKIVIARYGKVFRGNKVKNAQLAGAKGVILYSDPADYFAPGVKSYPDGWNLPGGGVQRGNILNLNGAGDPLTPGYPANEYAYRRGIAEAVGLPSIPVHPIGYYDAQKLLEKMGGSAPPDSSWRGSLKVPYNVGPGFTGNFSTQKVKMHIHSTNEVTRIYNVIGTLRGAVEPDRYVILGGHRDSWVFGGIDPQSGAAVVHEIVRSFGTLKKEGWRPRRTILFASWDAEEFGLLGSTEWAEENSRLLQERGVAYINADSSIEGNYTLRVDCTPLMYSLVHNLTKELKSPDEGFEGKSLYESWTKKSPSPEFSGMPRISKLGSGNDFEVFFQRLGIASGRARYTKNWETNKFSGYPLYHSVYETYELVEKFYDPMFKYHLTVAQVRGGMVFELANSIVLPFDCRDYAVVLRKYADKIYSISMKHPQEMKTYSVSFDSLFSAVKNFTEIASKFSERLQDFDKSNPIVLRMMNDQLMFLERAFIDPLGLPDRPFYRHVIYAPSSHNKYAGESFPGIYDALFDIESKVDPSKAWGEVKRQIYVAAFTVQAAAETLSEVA

Q: Which Kd (human recombinant PSMA) does the source give for `N#Cc1cccc(C[C@H](NC(=O)c2nn(-c3ccccc3)c(=O)[nH]c2=O)C(=O)N[C@@H](Cc2ccc(CP(=O)(O)O)cc2)C(=O)N[C@@H](CCCCNC(=S)Nc2ccc3c(c2)C(=O)OC32c3ccc(O)cc3Oc3cc(O)ccc32)C(=O)O)c1` [Compound 1] here?
A: Its Kd is 260 ± 5 nM.

Q: What about the Kd (human recombinant GCPIII) of the same compound?
A: Its Kd is 600 ± 3 nM.

Q: For `O=C(O)CNC(=O)c1cc(CNC(=O)c2ccc(CNC(=O)[C@H]3C[C@H](NC(=O)CCNS(=O)(=O)c4ccc5ccccc5c4)CN3C(=O)c3nn(-c4ccccc4)c(=O)[nH]c3=O)cc2)cc(OCC(=O)N[C@@H](CCCCNC(=S)Nc2ccc3c(c2)C(=O)OC32c3ccc(O)cc3Oc3cc(O)ccc32)C(=O)O)c1` [Compound 5], which “affinity against GCPIII (in words)” value (human recombinant GCPIII) is on record?
A: The value was “no measurable affinity was detected”.

Q: With `O=C(CCNS(=O)(=O)c1ccc2ccccc2c1)N[C@H]1C[C@H](C(=O)N[C@@H](CCCCNC(=S)Nc2ccc3c(c2)C(=O)OC32c3ccc(O)cc3Oc3cc(O)ccc32)C(=O)O)N(C(=O)c2nn(-c3ccccc3)c(=O)[nH]c2=O)C1` [Compound 6] as the compound, how does the “affinity against GCPIII (in words)” value (human recombinant GCPIII) read?
A: Its value is “no measurable affinity was detected”.

Q: For `O=C(O)CNC(=O)c1cc(CNC(=O)c2ccc(CNC(=O)[C@H]3C[C@H](NC(=O)CCNS(=O)(=O)c4ccc5ccccc5c4)CN3C(=O)c3nn(-c4ccccc4)c(=O)[nH]c3=O)cc2)cc(OCC(=O)NCCOCCOCCNC(=S)Nc2ccc3c(c2)C(=O)OC32c3ccc(O)cc3Oc3cc(O)ccc32)c1` [Compound 7], which “affinity against GCPIII (in words)” value (human recombinant GCPIII) is on record?
A: The value was “no measurable affinity was detected”.

Q: Which results are given for `O=C(CCNS(=O)(=O)c1ccc2ccccc2c1)N[C@H]1C[C@H](C(=O)NCCOCCOCCNC(=S)Nc2ccc3c(c2)C(=O)OC32c3ccc(O)cc3Oc3cc(O)ccc32)N(C(=O)c2nn(-c3ccccc3)c(=O)[nH]c2=O)C1` [Compound 8, (2R,4S) -N-(2-(2-(2-(3-(3',6'-dihydroxy-3-oxo-3H-spiro[isobenzofuran-1,9'-xanthen]-5-yl)thioureido)ethoxy)ethoxy)ethyl)-1-(3,5-dioxo-2-phenyl-2,3,4,5-tetrahydro-1,2,4-triazine-6-carbonyl)-4-(3-(naphthalene-2-sulfonamido)propanamido)pyrrolidine-2-carboxamide]?
A: Kd (human recombinant PSMA): > 10000 nM; affinity against GCPIII (in words) (human recombinant GCPIII): no measurable affinity was detected

Q: With `C#CC[C@H](NC(=O)[C@@H]1C[C@@H](C2CCCCC2)CN1C(=O)CSC1CCN(C(=O)CC[C@H](NC(=O)N[C@@H](CCC(=O)O)C(=O)O)C(=O)O)CC1)C(=O)NCCOCCOCCNC(=S)Nc1ccc2c(c1)C(=O)OC21c2ccc(O)cc2Oc2cc(O)ccc21` [Compound 9] as the compound, how does the Kd (human recombinant PSMA) read?
A: The Kd was 0.9 ± 0.5 nM.

Q: And the “fold selectivity (fold higher dissociation constant towards GCPIII)” value (human recombinant GCPIII)?
A: Its value is roughly 40 fold.

Q: With `C#CC[C@@H](NC(=O)[C@@H]1C[C@@H](C2CCCCC2)CN1C(=O)CSC1CCN(C(=O)CC[C@H](NC(=O)N[C@@H](CCC(=O)O)C(=O)O)C(=O)O)CC1)C(=O)NCCOCCOCCNC(=S)Nc1ccc2c(c1)C(=O)OC21c2ccc(O)cc2Oc2cc(O)ccc21` [Compound 10] as the compound, how does the Kd (human recombinant PSMA) read?
A: The Kd was 1.3 ± 0.7 nM.

Q: What about the “fold selectivity (fold higher dissociation constant towards GCPIII)” value (human recombinant GCPIII) of the same compound?
A: Its value is roughly 40 fold.

Q: Which “binding to PSMA on cells, fluorescence shift by flow cytometry” value (HT1080.hPSMA cells) does the source give for `O=C(O)CC[C@H](NC(=O)N[C@@H](CCC(=O)NCCOCCOCCNC(=S)Nc1ccc2c(c1)C(=O)OC21c2ccc(O)cc2Oc2cc(O)ccc21)C(=O)O)C(=O)O` [Compound 12] here?
A: The value was “avidly bound to PSMA”.

Q: What about the “binding to PSMA on cells, fluorescence shift by flow cytometry” value (LNCaP cells) of the same compound?
A: The value was “avidly bound to PSMA”.

Q: With `O=C(CCNS(=O)(=O)c1ccc2ccccc2c1)N[C@H]1C[C@H](C(=O)O)N(C(=O)c2nn(-c3ccccc3)c(=O)[nH]c2=O)C1` [HIT2] as the compound, how does the “binding to PSMA on cells, fluorescence shift by flow cytometry” value (HT1080.hPSMA cells) read?
A: The value was “not able to interact with PSMA on tumor cells”.

Q: What does the source list for `O=C(O)CC[C@H](NC(=O)N[C@@H](CCC(=O)O)C(=O)O)C(=O)O` [HIT3, (2S,2′S)-2,2′-(carbonyldiimino)dipentanedioic acid, reference compound]?
A: Kd (human recombinant PSMA): 1 nM; Kd (human recombinant GCPIII): 1.2 nM and 1 nM; IC50 (PSMA): 47 nM

Q: What does the source list for `O=C([O-])CN1CCN(CC(=O)[O-])CCN(CC(=O)NCC2CCC(C(=O)N[C@@H](Cc3ccc4ccccc4c3)C(=O)NCCCC[C@H](NC(=O)N[C@@H](CCC(=O)O)C(=O)O)C(=O)O)CC2)CCN(CC(=O)[O-])CC1.[177Lu+3]` (stereo partly shown) [Pluvicto™]?
A: Tumor (HT1080.hPSMA) uptake (HT1080.hPSMA tumors; 18: 1 nmol/mouse, Pluvicto 0.5 nmol/mouse, 1 MBq): 32.4 %ID/g; Kidney uptake (HT1080.hPSMA tumors): 2.16 %ID/g; Tumor-to-organ ratio, Blood (T : B) (HT1080.hPSMA tumors): 2079; overall response rate [1]: 30%; overall survival [1]: 15.3 months
